Reference: article PMC3254186 (Frontiers in Pharmacology, 2011)

Columns and labels:
Format in all cases: cell-based
[1] = molecular target: T1, Kir2.1 (Homo sapiens, UniProt P63252); experiment: Two-electrode voltage clamp in Xenopus oocytes, Kir2.1
T1 sequence (P63252 1-427): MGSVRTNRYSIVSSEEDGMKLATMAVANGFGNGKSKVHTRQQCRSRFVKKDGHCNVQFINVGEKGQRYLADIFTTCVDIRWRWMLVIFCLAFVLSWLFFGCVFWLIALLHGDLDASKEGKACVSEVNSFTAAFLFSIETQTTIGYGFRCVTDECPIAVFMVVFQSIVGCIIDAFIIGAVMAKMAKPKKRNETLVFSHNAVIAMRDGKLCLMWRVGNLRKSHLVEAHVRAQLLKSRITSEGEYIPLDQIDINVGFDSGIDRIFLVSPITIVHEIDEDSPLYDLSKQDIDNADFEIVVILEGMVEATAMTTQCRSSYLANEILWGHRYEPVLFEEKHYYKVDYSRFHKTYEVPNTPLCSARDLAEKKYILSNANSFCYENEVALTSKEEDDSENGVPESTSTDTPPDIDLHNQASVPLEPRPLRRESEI
Outline: (§1)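 Stage V–VI Xenopus oocytes were defolliculated with 1 mg/mL collagenase and injected with 0.5–10 ng cRNA. They were kept at 16°C in modified L-15 for 24–72 h. Two-electrode voltage clamp at 20–23°C: held at −75 mV and stepped to −120 mV for 200 ms every 5 s, with current at −120 mV tracked over time. Test compound (50 μM) was perfused, then 2 mM Ba2+. Time constant of inhibition derived.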

[2] = molecular target: T2, Kir1.1 (Rattus norvegicus, UniProt P35560); experiment: Two-electrode voltage clamp in Xenopus oocytes, Kir1.1
T2 sequence (P35560 1-391): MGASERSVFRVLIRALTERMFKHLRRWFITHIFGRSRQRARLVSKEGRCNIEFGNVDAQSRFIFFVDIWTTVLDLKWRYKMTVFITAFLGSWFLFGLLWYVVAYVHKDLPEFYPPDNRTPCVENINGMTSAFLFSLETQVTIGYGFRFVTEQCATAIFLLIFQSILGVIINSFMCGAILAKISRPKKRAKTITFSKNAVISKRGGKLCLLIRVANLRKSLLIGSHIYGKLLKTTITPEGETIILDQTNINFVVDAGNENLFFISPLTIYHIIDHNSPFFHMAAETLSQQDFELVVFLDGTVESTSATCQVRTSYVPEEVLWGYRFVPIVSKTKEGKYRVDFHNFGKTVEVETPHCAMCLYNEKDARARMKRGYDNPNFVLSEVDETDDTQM
Outline: as §1

[3] = molecular target: T3, Kir3.1/3.2 (GIRK) (Homo sapiens, UniProt P48051+P48549); experiment: Tl+ flux assay, mGluR8-activated GIRK in HEK-293 cells; conditions: from Tl+ flux IC50 values
T3 sequence (P48549 1-501): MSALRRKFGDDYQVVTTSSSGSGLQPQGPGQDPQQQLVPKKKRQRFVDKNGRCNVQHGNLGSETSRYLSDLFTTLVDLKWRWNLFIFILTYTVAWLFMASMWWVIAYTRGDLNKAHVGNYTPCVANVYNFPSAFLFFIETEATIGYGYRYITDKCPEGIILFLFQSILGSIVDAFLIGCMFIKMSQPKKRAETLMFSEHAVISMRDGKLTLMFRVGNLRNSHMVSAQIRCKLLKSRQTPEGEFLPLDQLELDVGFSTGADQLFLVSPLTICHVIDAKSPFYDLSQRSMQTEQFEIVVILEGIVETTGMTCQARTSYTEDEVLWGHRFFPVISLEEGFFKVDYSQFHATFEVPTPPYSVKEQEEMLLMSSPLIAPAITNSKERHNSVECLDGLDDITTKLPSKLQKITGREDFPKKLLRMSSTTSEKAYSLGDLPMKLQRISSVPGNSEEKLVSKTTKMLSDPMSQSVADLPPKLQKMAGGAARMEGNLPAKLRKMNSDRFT
T3 sequence (P48051 1-423): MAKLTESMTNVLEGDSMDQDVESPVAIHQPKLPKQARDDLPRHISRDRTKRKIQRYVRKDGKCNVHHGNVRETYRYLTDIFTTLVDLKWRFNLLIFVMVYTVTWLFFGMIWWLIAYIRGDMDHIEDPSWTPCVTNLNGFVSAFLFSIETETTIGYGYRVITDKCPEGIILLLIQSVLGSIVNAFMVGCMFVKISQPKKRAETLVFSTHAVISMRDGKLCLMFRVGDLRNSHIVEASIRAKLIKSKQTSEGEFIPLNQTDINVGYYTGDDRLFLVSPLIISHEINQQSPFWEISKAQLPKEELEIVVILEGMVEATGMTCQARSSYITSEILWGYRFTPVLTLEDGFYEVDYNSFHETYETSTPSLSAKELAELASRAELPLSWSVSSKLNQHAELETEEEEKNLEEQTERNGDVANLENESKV
Outline: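 mGluR8/GIRK/HEK monoclonal cells stably expressing Kir3.1/3.2, M4 receptor and rat mGlu8a, loaded with FluoZin-2. Test compound pre-incubated 20 min (1:3 serial dilutions from 10 mM DMSO stock). Tl+ buffer (12 mM Tl2SO4, pH 7.3) added with glutamate at EC80, set daily from an 11-point curve. Imaged at 1 Hz (ex 470, em 540 nm), 20–23°C. Slope taken 5–15 s post-addition, vehicle-corrected. CRC n = 3. Selectivity taken from the Tl+ flux IC50 values for GIRK and Kir1.1-S44D.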

[4] = molecular target: T4, wild type Kir7.1 (Homo sapiens, UniProt O60928); experiment: Whole-cell patch clamp, wild type Kir7.1 in transfected HEK-293 cells
T4 sequence (O60928 1-360): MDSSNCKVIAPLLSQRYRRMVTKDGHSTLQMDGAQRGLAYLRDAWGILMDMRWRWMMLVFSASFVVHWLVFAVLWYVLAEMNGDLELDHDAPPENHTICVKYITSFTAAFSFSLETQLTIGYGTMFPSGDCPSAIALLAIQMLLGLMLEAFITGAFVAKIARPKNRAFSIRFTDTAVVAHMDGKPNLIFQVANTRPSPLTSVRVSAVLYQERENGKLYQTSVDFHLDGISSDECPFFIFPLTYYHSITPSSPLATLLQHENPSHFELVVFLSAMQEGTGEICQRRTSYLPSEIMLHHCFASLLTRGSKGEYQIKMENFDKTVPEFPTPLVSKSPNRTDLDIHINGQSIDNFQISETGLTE
Outline: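 HEK-293 cells were transiently co-transfected with channel plus an EGFP marker (Lipofectamine). Pipette: 135 mM KCl, 2 mM MgCl2, 1 mM EGTA, 10 mM HEPES, 2 mM Na2ATP, pH 7.3. Bath: 135 mM NaCl, 5 mM KCl, pH 7.4; some runs used 50 mM KCl. Held at −75 mV and ramped −120 to 120 mV every 5 s, at 20–23°C. Test compound was bath-applied for 2–10 min, then 2 mM BaCl2. CRC n = 4–7. τ taken from the time course.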

## Cc1ccc(OCC(O)Cn2c(=N)n(Cc3ccccc3)c3ccccc32)cc1 (centres unmarked) [Compound 1, 1-(3-benzyl-2-imino-2,3-dihydro-1H-benzo[d]imidazol-1-yl)-3-(p-tolyloxy)propan-2-ol]
[1]; TEVC oocytes, 50 μM, n = 4
  time constant (τ) of Kir2.1 inhibition: 735 ± 85 s
[1]; read-out: inhibition of Kir2.1
  inhibition at 50 µM: 30.2 ± 9.4%
[2]; TEVC oocytes, 50 μM, n = 8
  time constant of Kir1.1 inhibition: 95 ± 15 s
[2]; read-out: inhibition of Kir1.1
  inhibition at 50 µM: 4.3 ± 1.7%
[3]
  selectivity for GIRK over Kir1.1: 10 fold
[4]; IC50 Kir7.1, whole-cell patch clamp, wild type Kir7.1, HEK-293
  IC50: ~1 µM
[4]; whole-cell patch clamp, 10 μM, n = 4
  effect on wild type Kir7.1 activity: near complete inhibition
[4]; whole-cell patch clamp, 30 μM, mean ± SEM, n = 4
  time constant for inhibition of Kir7.1: 14 ± 2 s
